Measurements: ChEMBL document CHEMBL1833940, “Discovery of 3-(2,6-dichloro-3,5-dimethoxy-phenyl)-1-{6-[4-(4-ethyl-piperazin-1-yl)-phenylamino]-pyrimidin-4-yl}-1-methyl-urea (NVP-BGJ398), a potent and selective inhibitor of the fibroblast growth factor receptor family of receptor tyrosine kinase” (J Med Chem, 2011)
pIC50: −log10 of the molar value.

Tests used:
[1] = test system: BaF3; assay: Antiproliferative activity against mouse BAF3 cell line transformed with TEL-FGFR3 construct after 48 hrs by luciferase bioluminescent assay; type: functional, cell-based; settings: BaF3, 48 h
Procedure, shortened: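 IL-3-independent BaF3 or BaF3 Tel-TK cells were grown in RPMI-1640 with 10% FBS and seeded at 4250 cells/well in 384-well plates. Compound serially diluted in DMSO was pin-transferred, followed by 48 h at 37 °C, 5% CO2. Viability was read by Bright-Glo luciferase luminescence.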

[2] = biological target: Cytochrome P450 2C19 (Homo sapiens, UniProt P33261); assay: Inhibition of CYP2C19 using CEC as substrate; type: ADME
Chain of Cytochrome P450 2C19 (P33261 whole entry, canonical isoform): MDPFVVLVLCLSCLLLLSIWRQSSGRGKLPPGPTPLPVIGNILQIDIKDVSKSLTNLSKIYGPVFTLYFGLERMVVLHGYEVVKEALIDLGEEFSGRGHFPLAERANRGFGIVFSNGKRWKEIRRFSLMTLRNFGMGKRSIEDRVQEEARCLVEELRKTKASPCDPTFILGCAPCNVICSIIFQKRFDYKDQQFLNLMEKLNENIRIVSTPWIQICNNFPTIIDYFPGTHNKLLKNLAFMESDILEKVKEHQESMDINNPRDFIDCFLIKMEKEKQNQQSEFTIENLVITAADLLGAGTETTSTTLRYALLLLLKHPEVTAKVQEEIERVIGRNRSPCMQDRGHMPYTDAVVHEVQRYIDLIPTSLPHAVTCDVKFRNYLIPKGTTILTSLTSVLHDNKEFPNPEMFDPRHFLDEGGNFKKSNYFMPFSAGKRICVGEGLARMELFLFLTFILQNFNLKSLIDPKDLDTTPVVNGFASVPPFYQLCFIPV
Procedure, shortened: (§1)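 Human CYP450 inhibition was measured with isoform-specific fluorogenic probe substrates: CEC for 1A2 and 2C19, MFC for 2C9, AMMC for 2D6. Incubation was at 37 °C with an NADPH-regenerating system in 384-well format. Metabolite was quantified by fluorescence, and IC50 was obtained by curve fitting.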

[3] = biological target: T1, Cytochrome P450 3A4 (Homo sapiens, UniProt P08684); assay: Inhibition of CYP3A4 using BFC as substrate
T1 sequence (P08684 whole entry): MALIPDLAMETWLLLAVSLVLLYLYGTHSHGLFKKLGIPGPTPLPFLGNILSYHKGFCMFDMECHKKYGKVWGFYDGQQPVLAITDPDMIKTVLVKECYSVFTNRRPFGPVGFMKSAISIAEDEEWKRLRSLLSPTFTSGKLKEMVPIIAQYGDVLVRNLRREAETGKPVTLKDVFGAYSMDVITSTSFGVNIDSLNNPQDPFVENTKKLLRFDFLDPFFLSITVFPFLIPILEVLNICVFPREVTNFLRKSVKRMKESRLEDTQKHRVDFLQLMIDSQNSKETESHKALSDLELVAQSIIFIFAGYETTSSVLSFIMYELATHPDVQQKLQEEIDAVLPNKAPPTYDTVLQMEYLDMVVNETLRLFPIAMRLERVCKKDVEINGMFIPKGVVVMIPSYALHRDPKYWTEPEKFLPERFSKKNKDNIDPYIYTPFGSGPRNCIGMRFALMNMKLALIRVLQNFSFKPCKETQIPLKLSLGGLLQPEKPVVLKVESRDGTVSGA

[4] = biological target: T1, Cytochrome P450 3A4; assay: Inhibition of CYP3A4 using DBF as substrate
[5] = biological target: Cytochrome P450 2C9 (Homo sapiens, UniProt P11712); assay: Inhibition of CYP2C9 using MFC as substrate; type: ADME; procedure, shortened: as §1
Chain of Cytochrome P450 2C9 (P11712 whole entry): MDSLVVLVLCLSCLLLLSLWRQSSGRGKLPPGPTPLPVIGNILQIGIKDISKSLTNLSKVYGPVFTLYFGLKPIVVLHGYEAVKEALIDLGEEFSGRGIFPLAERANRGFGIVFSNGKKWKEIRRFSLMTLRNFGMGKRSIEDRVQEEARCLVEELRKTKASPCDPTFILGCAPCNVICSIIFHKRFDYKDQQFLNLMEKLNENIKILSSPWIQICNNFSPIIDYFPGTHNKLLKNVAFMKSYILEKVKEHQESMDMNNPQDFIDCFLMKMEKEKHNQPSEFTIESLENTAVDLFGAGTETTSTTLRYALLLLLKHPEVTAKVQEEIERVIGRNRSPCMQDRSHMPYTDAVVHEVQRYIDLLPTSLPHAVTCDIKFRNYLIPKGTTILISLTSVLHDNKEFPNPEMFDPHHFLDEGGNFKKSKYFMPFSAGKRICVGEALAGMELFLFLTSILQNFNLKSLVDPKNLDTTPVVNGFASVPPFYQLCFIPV

[6] = biological target: Cytochrome P450 2D6 (Homo sapiens, UniProt P10635); assay: Inhibition of CYP2D6 using AMMC as substrate; type: ADME; procedure, shortened: as §1
Chain of Cytochrome P450 2D6 (P10635 whole entry): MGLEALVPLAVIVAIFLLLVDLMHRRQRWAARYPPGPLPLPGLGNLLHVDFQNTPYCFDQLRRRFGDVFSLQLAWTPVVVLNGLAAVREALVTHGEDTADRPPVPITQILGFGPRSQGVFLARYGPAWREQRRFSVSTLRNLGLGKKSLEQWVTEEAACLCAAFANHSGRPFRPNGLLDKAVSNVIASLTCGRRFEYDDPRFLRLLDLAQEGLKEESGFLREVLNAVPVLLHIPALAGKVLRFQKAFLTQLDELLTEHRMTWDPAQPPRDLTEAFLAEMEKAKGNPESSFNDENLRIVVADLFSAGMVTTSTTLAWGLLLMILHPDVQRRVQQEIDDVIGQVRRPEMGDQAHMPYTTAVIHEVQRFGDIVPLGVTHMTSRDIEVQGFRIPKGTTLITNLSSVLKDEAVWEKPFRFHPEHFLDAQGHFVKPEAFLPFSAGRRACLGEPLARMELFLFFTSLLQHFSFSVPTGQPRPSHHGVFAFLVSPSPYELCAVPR

[7] = biological target: T2, Cytochrome P450 1A2 (Homo sapiens, UniProt P05177); assay: Inhibition of CYP1A2 using CEC as substrate; type: ADME; procedure, shortened: as §1
T2 sequence (P05177 whole entry): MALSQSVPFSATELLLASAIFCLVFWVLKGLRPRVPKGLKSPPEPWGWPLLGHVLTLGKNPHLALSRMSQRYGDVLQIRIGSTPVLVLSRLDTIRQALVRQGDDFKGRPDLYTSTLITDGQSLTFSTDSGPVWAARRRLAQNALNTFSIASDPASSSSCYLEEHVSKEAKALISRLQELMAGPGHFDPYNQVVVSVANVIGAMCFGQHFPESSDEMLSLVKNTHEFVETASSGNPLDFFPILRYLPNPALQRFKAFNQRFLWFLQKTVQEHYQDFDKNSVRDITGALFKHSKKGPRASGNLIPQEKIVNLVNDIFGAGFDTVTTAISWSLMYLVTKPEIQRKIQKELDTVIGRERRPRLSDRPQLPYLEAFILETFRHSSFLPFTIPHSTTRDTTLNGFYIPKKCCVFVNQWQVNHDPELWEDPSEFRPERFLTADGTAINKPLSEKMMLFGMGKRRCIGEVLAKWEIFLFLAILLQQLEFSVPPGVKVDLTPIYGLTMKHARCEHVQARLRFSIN

SMILES	pIC50 [1]	pIC50 [2]	pIC50 [3]	pIC50 [4]	pIC50 [5]	pIC50 [6]	pIC50 [7]
CCN(C(=O)Nc1cc(OC)cc(OC)c1Cl)c1cc(Nc2ccc(N3CCN(C)CC3)cc2)ncn1	6.12						
COc1cc(NC(=O)N(C)c2cc(Nc3ccc(N4CCN(C)CC4)cc3)ncn2)cc(OC)c1	5.82						
COc1cc(NC(=O)N(C)c2cc(Nc3ccc(N4CCN(C)CC4)cc3)ncn2)c(Cl)c(OC)c1	6.20						
COc1cc(NC(=O)Nc2cc(Nc3ccc(N4CCN(C)CC4)cc3)ncn2)c(Cl)c(OC)c1	6.08						
COc1ccc(Cl)c(NC(=O)Nc2cc(Nc3ccc(N4CCN(C)CC4)cc3)ncn2)c1	5.65						
COc1ccc(Cl)c(NC(=O)Nc2cc(Nc3ccc(N4CCN(C)CC4)cc3)ncn2)c1Cl	6.90						
COc1ccc(Cl)c(NC(=O)N(C)c2cc(Nc3ccc(N4CCN(C)CC4)cc3)ncn2)c1Cl	6.93						
COc1cc(OC)c(Cl)c(NC(=O)N(C)c2cc(Nc3cccc(N4CCN(C)CC4)c3)ncn2)c1Cl	8.70	6.05	5.96	< 5.00	5.77	< 5.00	< 5.00
COc1cc(OC)c(Cl)c(NC(=O)N(C)c2cc(Nc3ccc(OCCN4CCCC4)cc3)ncn2)c1Cl	7.55	< 5.00	< 5.00	5.60	< 5.00	< 5.00	< 5.00
COc1cc(OC)c(Cl)c(NC(=O)N(C)c2cc(Nc3ccc(CCCN(C)C)cc3)ncn2)c1Cl	7.57	5.44	6.00	< 5.00	< 5.00	< 5.00	< 5.00
CCN1CCC(c2ccc(Nc3cc(N(C)C(=O)Nc4c(Cl)c(OC)cc(OC)c4Cl)ncn3)cc2)CC1	7.85	5.96	5.92	5.22	5.40	< 5.00	< 5.00
COc1cc(OC)c(Cl)c(NC(=O)N(C)c2cc(Nc3cccc(CN4CCN(C)CC4)c3)ncn2)c1Cl	7.85	6.52	6.30	< 5.00	< 5.00	< 5.00	5.15
COc1cc(OC)c(Cl)c(NC(=O)N(C)c2cc(Nc3cccc(CN(C)C)c3)ncn2)c1Cl	7.96	5.85			< 5.00	< 5.00	< 5.00
